TAAR1 antagonist – human TAAR1 antagonism | CHO RD-HGA16 TAAR1, Fluo-8 calcium fluorescence, antagonist | 360,000 compounds, 1.5% hits | AID 624466 | inhibition, % at 3 µM;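 active = inhibition above a per-plate cutoff, the mean inhibition of test compounds on that plate plus 3 SD, cut at about 49% in these data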
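Test system – hTAAR1-expressing CHO RD-HGA16 cells, Gα16-coupled · Also added – β-PEA at EC80 concentration, post-compound challenge · Compound – 3 µM, single point · Incubation – dye loading 75 min at 37 °C, then 30 min room temperature · Measured by – Fluo-8 intracellular calcium dye fluorescence, real-time kinetic reads · Benchmarks – vehicle and agonist controls · Replicates – singlicate, one well per test compound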
OX1R antag-1 – antagonists of human orexin 1 receptor. O43613. inhibition, % at 5 µM. CHO/OX1R cells, Fluo-8 calcium fluorescence, orexin A. AID 434989. 330,000 compounds, 0.43% hits;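 active = inhibition above its plate's threshold, mean inhibition of all tested compounds on the plate plus 3 SD, cut at about 37% in these data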
GPR7 antag – human neuropeptides B/W receptor 1 antagonism; inhibition, % at 4.4 µM; GPR7-expressing cells, fluorescence antagonist assay; P48145; 290,000 compounds, 1.1% hits; AID 1861; in the data active = inhibition above about 16%, passing the limit was not always enough;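 also: cells stimulated with the agonist NPW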
Target sequence (P48145 whole entry, looked up): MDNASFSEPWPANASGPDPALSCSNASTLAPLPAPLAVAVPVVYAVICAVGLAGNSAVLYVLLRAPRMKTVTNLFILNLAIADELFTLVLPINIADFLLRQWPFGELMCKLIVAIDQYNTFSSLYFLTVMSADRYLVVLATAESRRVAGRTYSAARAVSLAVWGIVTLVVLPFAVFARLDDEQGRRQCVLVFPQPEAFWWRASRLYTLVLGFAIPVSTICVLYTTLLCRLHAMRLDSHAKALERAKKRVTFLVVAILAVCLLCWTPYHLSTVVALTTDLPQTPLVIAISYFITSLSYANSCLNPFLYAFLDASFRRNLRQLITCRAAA
CHO parental Ca – counter-screen: ATP calcium response change in parental CHO cells | parental CHO-K1, ATP-induced calcium, Fluo-8 fluorescence | inhibition, % at 5.6 µM | 330,000 compounds, 0.63% hits;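 active = inhibition above that plate's mean sample inhibition plus 3 SD, cut at about 26% in these data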
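material = parental CHO cells | also added = ATP as calcium-mobilizing challenge | dosing = single point at 5.6 µM | detection = intracellular calcium via Fluo-8 no-wash fluorescent dye | read-out = % inhibition | benchmarks = low control ATP plus DMSO, high control DMSO only | repeats = one well per compound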
TAAR1 ag – agonists of human TAAR1 | 360,000 compounds, 0.99% hits | activation, % at 3 µM | CHO RD-HGA16 TAAR1, Fluo-8 calcium fluorescence; vehicle wells 0%, saturating PEA agonist 100% | AID 624467;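 active = activation above the mean activation of all test compounds in the run plus 3 SD, cut at about 38% in these data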
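Assay system: CHO-derived RD-HGA16 cells with stable Gα16 and human TAAR1; timing: 17-24 h seeding, 75 min 37 °C dye, 30 min RT; read-out: % activation from peak over basal fluorescence ratio, DMSO-to-PEA scaled; measured by: kinetic Fluo-8 calcium fluorescence; benchmarks: low control DMSO, high control PEA (EC100); doses: 3 µM single concentration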
OX1R antag-2 – antagonists of human orexin 1 receptor (OX1R); O43613; OX1R-expressing cells, FRET antagonist read-out; 330,000 compounds, 1.8% hits; inhibition, % at 6.6 µM; in the data active = inhibition mostly above about 38%, no sharp cut-off; inactive = mostly below about 40%
TAAR1 ag confirm – confirmation of human TAAR1 agonists; activation, % at 3 µM; 2,400 compounds, 82% hits; shares compounds with TAAR1 ag; AID 651783; CHO RD-HGA16 TAAR1, Fluo-8 calcium fluorescence; scaled: DMSO 0%, maximal phenethylamine 100%;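 active = activation above a cutoff set at the run's mean compound activation plus 3 SD, cut at about 39% in these data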
Ga16 nonsel ag – counter-screen for TAAR1 agonists: nonselective agonists in parental cells; shares compounds with TAAR1 ag; CHO-Ga16 parental, Fluo-8 calcium fluorescence; normalized to maximal ATP response, DMSO zero; activation, % at 3 µM; AID 651787; 2,400 compounds, 50% hits;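 active = activation above the run cutoff, the mean activation over all tested wells plus 3 SD, cut at about 12% in these data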
TAAR1 desens – counter-screen for human TAAR1 agonists: agonists that desensitize TAAR1; CHO RD-HGA16 hTAAR1, Fluo-8 calcium, beta-PEA response inhibition; shares compounds with TAAR1 ag; 2,400 compounds, 46% hits; inhibition, % at 3 µM;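 active = inhibition above the run cutoff, the mean inhibition of all test compounds plus 3 SD, cut at about 49% in these data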;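 also: beta-PEA stimulus applied at its EC80; loss of beta-PEA calcium signal after compound pretreatment read as receptor desensitization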
Ga16 antag count – nonselective Ga16 antagonist in TAAR1 agonist counter-screen; 2,400 compounds, 39% hits; CHO-Ga16 ATP-induced calcium, Fluo-8 fluorescence; AID 651952; inhibition, % at 3 µM; shares compounds with TAAR1 ag;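 active = inhibition above the plate's mean compound inhibition plus 3 SD, computed per plate, cut at about 22% in these data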
A number is an active result. Most compounds without a hit are left out; they make up all but 4.6% or so of the library.

What do the screens show for `Cc1ccc(SCC(=O)Nc2ccc(N3CCN(C)CC3)c(F)c2)cc1`?
TAAR1 antagonist: inactive; OX1R antag-1: inactive; GPR7 antag: inactive; CHO parental Ca: inactive; TAAR1 ag: 49; OX1R antag-2: inactive; TAAR1 ag confirm: 69; Ga16 nonsel ag: inactive; TAAR1 desens: inactive; Ga16 antag count: inactive

How did Cc1cc2occ(CC(=O)N(C)CC(=O)Nc3cccc(F)c3)c2cc1C do in these assays?
TAAR1 antagonist: inactive; OX1R antag-1: inactive; GPR7 antag: inactive; CHO parental Ca: inactive; TAAR1 ag: inactive; OX1R antag-2: inactive

What do the screens show for `CCc1ccc(/C=N\NC(=O)c2ccc(Br)o2)s1`?
TAAR1 antagonist: inactive; OX1R antag-1: inactive; GPR7 antag: inactive; CHO parental Ca: inactive; TAAR1 ag: inactive; OX1R antag-2: inactive

Results for CC1(C(=O)Nc2ccc(Cl)c(Cl)c2)CCN1Cc1cc2ccccc2o1 (centres undefined) ?
TAAR1 antagonist: inactive; TAAR1 ag: inactive

What do the screens show for `Nc1nonc1-n1nnc(C(=O)N/N=C/c2ccc(Br)cc2)c1-c1ccc2c(c1)OCO2`?
TAAR1 antagonist: 93; OX1R antag-1: inactive; GPR7 antag: inactive; CHO parental Ca: inactive; TAAR1 ag: 154; OX1R antag-2: inactive; TAAR1 ag confirm: 150; Ga16 nonsel ag: 112; TAAR1 desens: 97; Ga16 antag count: 81

What do the screens show for `O=C(/C=C/c1ccc(O)c([N+](=O)[O-])c1)c1ccc2ccccc2c1`?
TAAR1 antagonist: inactive; OX1R antag-1: inactive; GPR7 antag: inactive; CHO parental Ca: inactive; TAAR1 ag: 66; OX1R antag-2: inactive; TAAR1 ag confirm: inactive; Ga16 nonsel ag: 38; TAAR1 desens: inactive; Ga16 antag count: inactive

What do the screens show for `Cc1cccc(NC(=O)CN(C)S(=O)(=O)c2ccc3c(c2)n(C)c(=O)c(=O)n3C)c1C`?
TAAR1 antagonist: inactive; OX1R antag-1: inactive; GPR7 antag: inactive; CHO parental Ca: inactive; TAAR1 ag: inactive; OX1R antag-2: inactive

How did COc1ccccc1NC(=O)c1sc2ncn(Cc3cccc4ccccc34)c(=O)c2c1C do in these assays?
TAAR1 antagonist: inactive; OX1R antag-1: inactive; GPR7 antag: inactive; CHO parental Ca: inactive; TAAR1 ag: inactive; OX1R antag-2: inactive

Results for CC(C)C[C@H]1COc2cc(Br)ccc2S(=O)(=O)N1Cc1cccc(Cl)c1 ?
TAAR1 antagonist: inactive; TAAR1 ag: inactive

How did Nc1c(-c2n[nH]c(=S)n2-c2ccc(Cl)cc2Cl)cnn1-c1ccccc1 do in these assays?
TAAR1 antagonist: inactive; OX1R antag-1: inactive; GPR7 antag: inactive; CHO parental Ca: inactive; TAAR1 ag: 96.6; OX1R antag-2: inactive; TAAR1 ag confirm: 72.8; Ga16 nonsel ag: 44.1; TAAR1 desens: inactive; Ga16 antag count: 28.4

What do the screens show for `CCN1CCN(C(=O)Cn2ncc3c2-c2ccccc2OC3)CC1`?
TAAR1 antagonist: inactive; OX1R antag-1: inactive; GPR7 antag: inactive; CHO parental Ca: inactive; TAAR1 ag: inactive; OX1R antag-2: inactive

Results for COc1ccc(SCC(=O)Nc2ccc(N3CCN(C)CC3)c(F)c2)cc1 ?
TAAR1 antagonist: inactive; OX1R antag-1: inactive; GPR7 antag: inactive; CHO parental Ca: inactive; TAAR1 ag: inactive; OX1R antag-2: inactive

Results for CCOC(=O)c1cc(NC(=O)c2cc(C)on2)cc(C(=O)OCC)c1 ?
TAAR1 antagonist: inactive; OX1R antag-1: inactive; GPR7 antag: inactive; CHO parental Ca: inactive; TAAR1 ag: 44.0; OX1R antag-2: inactive; TAAR1 ag confirm: inactive; Ga16 nonsel ag: inactive; TAAR1 desens: inactive; Ga16 antag count: inactive

Source: PubChem (The Scripps Research Institute Molecular Screening Center)
